A selection: hits, their analogues and other compounds. The true share with any hit is near 1.5%.
NR1D1 modulator: Rev-erb alpha (human) modulation; 370,000 tested, 0.79% active; Rev-erbα–FITC-DNA binding, fluorescence polarization, 90 min; P20393; AID 1259318; activity, % at 10 µM;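 active = activity above about 14%, limit read from the data; passing the limit was not always enough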;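 note: 0% = DMSO wells with 35 nM protein and 100% = DMSO wells with 750 nM protein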
Target sequence (P20393 whole entry, looked up): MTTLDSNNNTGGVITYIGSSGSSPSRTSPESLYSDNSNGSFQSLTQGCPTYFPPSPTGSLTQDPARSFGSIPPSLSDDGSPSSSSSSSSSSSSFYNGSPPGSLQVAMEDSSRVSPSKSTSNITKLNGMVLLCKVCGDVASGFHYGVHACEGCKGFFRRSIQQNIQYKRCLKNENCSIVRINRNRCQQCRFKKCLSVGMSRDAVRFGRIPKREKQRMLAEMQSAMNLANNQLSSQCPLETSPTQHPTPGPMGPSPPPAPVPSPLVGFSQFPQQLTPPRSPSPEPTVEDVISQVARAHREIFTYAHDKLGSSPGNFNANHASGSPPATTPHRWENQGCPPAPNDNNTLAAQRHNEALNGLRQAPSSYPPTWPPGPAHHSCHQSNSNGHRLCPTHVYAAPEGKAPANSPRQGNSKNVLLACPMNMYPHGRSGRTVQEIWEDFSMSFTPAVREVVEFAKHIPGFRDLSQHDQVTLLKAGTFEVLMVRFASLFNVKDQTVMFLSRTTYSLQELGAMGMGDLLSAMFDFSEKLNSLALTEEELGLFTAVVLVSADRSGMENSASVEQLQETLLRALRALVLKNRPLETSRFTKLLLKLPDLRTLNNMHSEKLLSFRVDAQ
PG9 binder: small molecules binding HIV-1 gp120 antibody PG9; 360,000 tested, 0.43% active; TR-FRET gp120-PG9 antibody binding; inhibition, % at 6.7 µM; in the data active = inhibition above about 8.5%
NR2E3 ag-1: agonists of human nuclear receptor NR2E3; GST-NR2E3/biotin-RetCOR TR-FRET, 1536-well; inhibition of corepressor binding, % at 4.78 µM; 320,000 tested, 0.12% active;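 active = percent inhibition above the cutoff of mean plus 3 SD of all tested compounds, set per screening campaign, cut at about 20% in these data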;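 note: 0% = DMSO wells and 100% = biotin wells as full block of FRET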
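Material – GST-tagged NR2E3 plus biotinylated RetCOR corepressor · Quantity – NR2E3 fusion 1.35 nM · Times – 5 h incubation at 4 °C · Medium – pH 7.5 Tris-based buffer · Technique – TR-FRET, Eu(K)-anti-GST donor, streptavidin-D2 acceptor, ex 340, em 617/671 nm · Benchmarks – high control biotin, low control 0.6% DMSO · Format – 1536-well plates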
NR2E3 ag-2: human photoreceptor-specific nuclear receptor agonism. Q9Y5X4. CHO-S Gal4-NCOR/VP16-NR2E3 two-hybrid, luciferase. inhibition of corepressor binding, % at 3.98 µM. 360,000 tested, 0.35% active. AID 602229;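 active = inhibition above the mean of all tested compounds plus 3 SD, cut at about 70% in these data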;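 note: 0% = DMSO with NR2E3 transfected cells and 100% = cells lacking NR2E3 construct; higher means lower luciferase signal from less NR2E3 corepressor binding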
Rev-erbA confirm: Rev-erb alpha (human) modulation, hit confirmation | 3,000 tested, 61% active | AID 1259319 | shares compounds with NR1D1 modulator | activation, % at 25 µM | Rev-erb alpha FITC-DNA binding, fluorescence polarization, 90 min;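 active = activation at or above a set limit, or at least 3 SD above the negative control mean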;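 note: 0% = 35 nM protein with DMSO and 100% = 750 nM protein high control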
RORg DNA counter: counter-screen for Rev-erb alpha modulators: RORgamma DNA binding | shares compounds with NR1D1 modulator | purified RORgamma protein-FITC-DNA binding, fluorescence polarization | IC50, µM | 910 tested, 8% active;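 active = Compounds whose fitted half-maximal concentration for disrupting protein-DNA binding is below 10 micromolar; the record names Rev-erb in its text, so the target is in doubt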
* marks the source's active call; other numbers are inactive results; i = inactive; . = no result shown; ! = not active in a repeat.

SMILES	NR1D1 modulator	PG9 binder	NR2E3 ag-1	NR2E3 ag-2	Rev-erbA confirm	others
CCOC(=O)N1CCN(c2ncnc3c2oc2nc(C(C)C)c4c(c23)CCC4)CC1	45*	3	0	-25	84*	RORg DNA counter=>40
COC(=O)[C@]1(C#N)CC(=O)N(Cc2ccc(Cl)cc2)[C@@H]1c1ccccc1	2	.	.	.	.
COc1ccccc1CNc1nc2cc(-c3sccc3C)sc2c(=O)n1C	29*	1	.	-89	20*
Cc1nn(Cc2ccc(Cl)c(Cl)c2)c(C)c1NC(=O)c1cc(-c2ccc3c(c2)OCO3)on1	-1	-2	-2	6	.
O=S(=O)(O)c1ccccc1O	-3	.	.	.	.
COc1ccc(OC(F)(F)F)cc1CC1(C)C(=O)Nc2c(Cl)ccc(Cl)c21 (stereo not given)	.	.	.	-6	.
O=C(CCCCCNc1nc(=S)[nH]c2ccccc12)NCc1ccccc1Cl	49*	4	0	.	17
COc1ccc(-c2nc3c(c(=O)c4ccccc4n3C)c(=O)n2Cc2ccccc2)cc1	48*	1	-1	-32	50*	RORg DNA counter=>40
CCN(CC)C(=O)CSC1=C(C#N)C(c2cccs2)C=C(C)N1 (stereo not given)	56*	-1	0	-19	42*	RORg DNA counter=>40
COC(=O)C[C@@H]1CC[C@H]2[C@H](COc3ccc(NC(=O)c4ccc(OC)cc4)cc3C(=O)N2C)O1	0	.	.	.	.
C#C[C@]1(O)CCC2C3CCc4cc(OC5CCCC5)ccc4C3CC[C@@]21C (stereo not given in full)	3	.	.	.	.
Cc1sc(NC(=O)c2oc3ccccc3c2C)c(C#N)c1C	226*	.	-3	-19	283*
NNC(=O)c1ccc(CSc2cccc3cccnc23)cc1	3	0	-3	2	.
COc1ccc(-n2nc(C(=O)NCC(=O)N3CCN(c4ccccc4F)CC3)c3ccccc3c2=O)cc1	25*	5	3	-43	-8
Cc1cccc(CCNc2nc3ccccc3n3nnnc23)c1	44*	0	1	-36	15
C[C@H]1CN(S(=O)C(C)(C)C)[C@@H](CCO)/C1=C\c1ccccc1 (stereo not given in full)	15*	1	.	-7	-1
N#CC(C(=O)NCCc1ccccc1)c1nc2ccccc2nc1N1CCCCC1 (stereo not given)	36*	0	-1	2	11
O=C(O)c1ccc2c(c1)C(=O)N(c1cccc(C(=O)/C=C/c3ccccc3)c1)C2=O	0	1	0	-21	.
Cc1nc(SCc2nc3c(F)cccc3[nH]2)c2oc3ccccc3c2n1	30*	5	.	-1	39*	RORg DNA counter=>40
CCOc1ccc(NC(=O)CCSc2ccc(C)cc2)cc1	1	0	3	-13	.
C=CCNC(=S)Nc1sc2c(c1C(=O)OCC)CC(C(C)C)OC2 (stereo not given)	-3	0	2	-15	.
CN(C)/C=N/C1=C(C#N)C(c2cccs2)c2ccc3ccccc3c2O1 (stereo not given)	173*	-1	.	-137	117*	RORg DNA counter=>40
COC(=O)[C@]12C[C@H](CC(=O)NCc3ccc(OC)c(OC)c3)C(=O)N(Cc3ccc(Cl)cc3Cl)C1=C[C@H](C(C)(C)C)O[C@@H]2C	1	.	.	.	.
C#CCSC1=C(C#N)C(c2cccs2)C(C(=O)OCC)=C(C)N1 (stereo not given)	6	-1	0	-10	.
CCn1c2ccccc2c2cc(C3C(C#N)=C(N)Oc4n[nH]c(COC)c43)ccc21 (stereo not given)	5	0	2	2	.
CCOc1ccc(NC(=O)COc2ccc(C(=O)NCc3cccnc3)cc2OC)cc1	-5	-2	-2	9	.
CC(=O)OC12CCCN(C1)/C(=C/c1cccc(N(C)C)c1)C2 (stereo not given)	2	.	.	.	.
CCC(c1ccc(O)cc1)C(CC)c1ccc(O)cc1 (stereo not given)	34*!	0	0	4	41*	RORg DNA counter=>40
CC(=O)c1cc2c(cc1N/C(=N/S(=O)(=O)c1ccc(C)cc1)c1ccc(Cl)cc1)OCO2	92*	-2	4	-9	57*	RORg DNA counter=>40
CC1Cc2ccccc2N1S(=O)(=O)c1cccc(C(=O)NCc2ccncc2)c1 (stereo not given)	3	0	4	40	.
